Source: the EternaBench riboswitch data

Test system: MS2 coat protein
Assay: apparent Kd, MS2 coat protein; higher = weaker binding; RNA-MaP array; FMN 200 µM where present
Outline: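 Designs were transcribed by stalled E. coli RNA polymerase on Illumina sequencing-chip clusters. They were titrated with SNAP-549-labelled MS2 coat protein from 0.7 or 1.5 nM, doubling to 3 µM, without and then with constant ligand. Buffer: 100 mM Tris-HCl pH 7.5, 80 mM KCl, 4 mM MgCl2, BSA, DTT, yeast tRNA, Tween-20. Green signal was normalised to red-channel RNA signal and control-cluster median Fmax. Apparent Kd is the median of filtered per-cluster binding-curve fits.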

[1] = designed as: OFF switch for flavin mononucleotide, no ligand
[2] = ligand present: flavin mononucleotide, designed as: OFF switch for flavin mononucleotide
[3] = designed as: ON switch for flavin mononucleotide, no ligand
[4] = ligand present: flavin mononucleotide, designed as: ON switch for flavin mononucleotide

Sequence	apparent Kd [1]	apparent Kd [2]	apparent Kd [3]	apparent Kd [4]
CACACCGUAGGAGGAUAUCCCUGGACAUGAGGAUCACCCAUGUUUAGCCCGUCCUCAUGUUAGUCGGAGAAGGCCUAGUGGUCG	36.7 nM	37.6 nM	–	–
CACCGUUACAGAGGAUAUCUUACAUGAGGAUCACCCAUGUAAUAAAUGAGAAUUUCGGAUGUAUGAGAGAAGGCUGGAAUCGGC	23.2 nM	22 nM	–	–
CACGAUGAUGUAGGAUAUAUGCUGGAAUACAGCAUAGAAGGACAUGAGGAUCACCCAUGUAAAGUGCCUCCAAAUAACAUCGUG	18.5 nM	44.5 nM	–	–
CACGGAUAGUAGAAGGGUGACAUGAGGAUCACCCAUGUACUUAUUUAUUUAUUACUAUUUCAUACACAGGAUAUACUAUCCGUG	–	–	652 nM	176 nM
CACGGCGUAUCAGGAUAUGUGGGUGUCUGGACAUGAGGAUCACCCAUGUAAUCAGUAUUAGCCGUGCAGAAGGGAUCCGCUGUA	–	–	35.2 nM	60.3 nM
CACUCACAUGAGGAUCACCCAUGUCCUAGGAGGUCAGGAUAUAGCUCGGAUGCGUUGAGGCUAGAAGGGACAGGUU	–	–	79.5 nM	88.6 nM
CACUCGUGUCUAGGAUAUGAGUGACAAGCGCGAGAUUUUCUCGCUGCUAGCUCAGAAGGAGACAUGAGGAUCACCCAUGUAAGG	144 nM	25.4 nM	–	–
CACUGUCAUGCAGGAUAUGCAUUGGAUUACAAUGCAGAAGGGCGAUUACAUGAGGAUCACCCAUGUGUAGACAGUGAAGAAGAG	–	–	165 nM	12.7 nM
CAGAAGUCAGGAUAUCCAUGGCGGCACUUGCGUGGUGGCGUGGAGAAGGGACAUGAGGAUCACCCAUGUAAAGC	57.4 nM	45.3 nM	–	–
CAGAAGUCAGGAUAUCCUGCUCGUCACUUGCGUGAUGAGUAGGAGAAGGGACAUGAGGAUCACCCAUGUAAAGG	144 nM	411 nM	–	–
CAGAAGUCAGGAUAUGCAUGGCGGGACUUGCGUCGUGGCGUGCAGAAGGGACAUGAGGAUCACCCAUGUGGAGA	138 nM	224 nM	–	–
CAGACACAUGAGGAUCACCCAUGUGAGGAUAUGCGUACGUUGUCCGUAGGCGACGUGCGCAGAAGGCACAAAGG	73.4 nM	104 nM	–	–
CAGAUUUGCUAGAAGGGUGACAUGAGGAUCACCCAUGUGCGGGCAGUCCUAUCUUCAUGCCCGCCACAGGAUAUAGCAAUUCUC	–	–	24.1 nM	49 nM
CAGCACGGAAACAAAGUCUUCGGACAUGAGGAUCACCCAUGUAAGGAUAUGCCUACUAAAAGUAGGCAGAAGGUACGCGUGCUG	18.9 nM	50.9 nM	–	–
CAGCACUAUCGAGAGGAUAUGCGGUGAUGGACAUGAGGAUCACCCAUGUUAGCGGUAGCAUCACGGCAGAAGGCUCUGCUGCUGC	–	–	28.8 nM	19.9 nM
CAGCCCUGAGGAUAUCCCUACUUGUACAUGAGGAUCACCCAUGUUCUCCUCUGGGCUUUGGGAGAAGGCAGGUCUC	15 nM	17.7 nM	–	–
CAGCCCUGAGGAUAUCCCUCCUUGUACAUGAGGAUCACCCAUGUUCUCCUCUGGGCCUUGGGAGAAGGCAGAUCUC	56.9 nM	49.5 nM	–	–
CAGCGAAAGUAGAAGGCAGUACUGAUACAGUACUGAGGAUAUACAUGAGGAUCACCCAUGUACAAAAGCUGGAAAUAAAUAAAA	6.56 nM	6.81 nM	–	–
CAGCGACAUGGAGGAUAUAGGGCCCAAGGGCACCUAGAAGGCCAAAAGCAGACAGGUCACAUGAGGAUCACCCAUGUACGCCAG	–	–	241 nM	16.3 nM
CAGCGAUAGCUGAACAAUCUAUCUGAGGAUAUUCAUAUAAAACAUGAGGAUCACCCAUGUAAUUGGGAGAAGGCAGAUAGAUUG	–	–	22.4 nM	6.11 nM
CAGCGAUAGCUGAAUGGUACAUGGGAGGAUAUGGGAAGAUACAUGAGGAUCACCCAUGUUAAAUACUAGAAGGCCCAUGUACCU	–	–	14.9 nM	5.45 nM
CAGGGUAGAGGAUAUACGUAGGUACAGAUCCGUGUGAUCCUACAUGAGGAUCACCCAUGUAGAAGGCUAGCCUG	305 nM	25.9 nM	–	–
CAGGGUUCGUGAAUAAGCUAGCUUCGAGAAGGGCCACAUGAGGAUCACCCAUGUCAGCGAAAACGGCAGGAUAUCGAGGGUGAG	–	–	147 nM	48.4 nM
CAGGUAGACUGAGGAUAUACAAUAAACAGCUAGUCUAUCUAGCUGUCUACAUGAGGAUCACCCAUGUAGAAGGCAGUCUGCCUG	17 nM	17.4 nM	–	–
CAGGUAGACUGAGGAUAUACAAUAAAGACCUAGUCUAUCUAGGUCCCUACAUGAGGAUCACCCAUGUAGAAGGCAGUCUGCCUG	15.9 nM	20.5 nM	–	–
CAGGUAGACUGAGGAUAUACAAUAAGACCUAGUCUAUCUAGGUCAAUCACAUGAGGAUCACCCAUGUAGAAGGCAGUCUGCCUG	17.3 nM	36.2 nM	–	–
CAGGUAGACUGAGGAUAUACAAUAAGACCUAGUCUAUCUAGGUCCCUCACAUGAGGAUCACCCAUGUAGAAGGCAGUCUGCCUG	51.5 nM	636 nM	–	–
CAGGUCUGAGGAUAUCCAUCUUCAUACAUGAGGAUCACCCAUGUUUACCUUUGGGUUUUCGGAGAAGGCAGUUUUU	273 nM	370 nM	–	–

Sequence	apparent Kd [1]	apparent Kd [2]	apparent Kd [3]	apparent Kd [4]
CAGUACUGAGGAUAUACAUGAGGAUCACCCAUGUGCCUAAGCUAGGAUACUAGCAUUAGUAGAAGGCAGUACUG	12.8 nM	24.8 nM	–	–
CAGUACUGAGGAUAUACAUGAGGAUCACCCAUGUGCUUCAGCUAGGAUACUAGCAUUAGUAGAAGGCAGUACUG	10.9 nM	64.1 nM	–	–
CAGUACUGAGGAUAUACAUGAGGAUCACCCAUGUGUCCCGGCUAGGAAACUAGCAAAAGUAGAAGGCAGUACUG	24 nM	516 nM	–	–
CAGUACUGAGGAUAUACAUGAGGAUCACCCAUGUGUCCUAGCUAGGAUACUAGCAUUAGUAGAAGGCAGUACUG	18 nM	213 nM	–	–
CAGUACUGAGGAUAUACAUGAGGAUCACCCAUGUGUUCCAGCGAGGAAACUAGCAAAAGUAGAAGGCAGUACUG	20.4 nM	278 nM	–	–
CAGUACUGAGGAUAUACAUGAGGAUCACCCAUGUGUUCCAGCUAGGAAACUAGCAAAAGUAGAAGGCAGUACUG	27.5 nM	589 nM	–	–
CAGUACUGAGGAUAUACAUGAGGAUCACCCAUGUGUUCCAGCUAGGAAACUAGCAAAAUUAGAAGGCAGUACUG	11.7 nM	20.7 nM	–	–
CAGUACUGAGGAUAUACAUGAGGAUCACCCAUGUGUUCCAGCUAGGAAACUAGCGAAAGUAGAAGGCAGUACUG	23.3 nM	551 nM	–	–
CAGUACUGAGGAUAUACAUGAGGAUCACCCAUGUGUUCCUUGUAGGAUAUGCGCAAAAGUAGAAGGCAGAAGGAGAUGUGCCUA	6.59 nM	6.3 nM	–	–
CAGUAUAACGAAGGAUAUGGAUACAUGAGGAUCACCCAUGUAUUUUUUGUGAUUUUAAAAUUGAUCCAGAAGGUCGUAUAACUG	31.1 nM	29.2 nM	–	–
CAUACGUCAGGAUAUCUGAUGUCUAACUUCGGUUAGACAUCAGAGAAGGGACAUGAGGAUCACCCAUGUAUGAA	118 nM	130 nM	–	–
CAUAUCCAAGGAUAUACGAUGGCUCCUUCCAUCGUGUGACCACAUGAGGAUCACCCAUGUAGAAGGUGGAUAUU	23.2 nM	24 nM	–	–
CAUCAGUCUGUGAGGAUAUUGGUCGAGUGACUUAUUAAGAAGGCACAUGAGGAUCACCCAUGUGGGAAGUCAGG	24.3 nM	26.6 nM	–	–
CAUCCACGGUAGAAGGGACUAGGCACAUGAGGAUCACCCAUGUCCUUUCCCAACUUGUGCCGCGGUCAGGAUAUACCGGGUCGG	12.5 nM	20 nM	–	–
CAUCUAUUUAGAGGAUAUGGUGACGAAAAGCUACCAGAAGGCUAAGUACAUGAGGAUCACCCAUGUGCGUGGGCGCUUAGGGUC	9.93 nM	47.8 nM	–	–
CAUCUGGUGCAGAAGGGACAUAGGGUCCUUUGGUCGCUAAGUAUCCCACAUGAGGAUCACCCAUGUCAGGAUAUGUAUCUGGAU	15.9 nM	30.1 nM	–	–
CAUGUCCUCACAGGAUAUGCUGGACUUUGUCCAGCAGAAGGGUGUUAACAUGAGGAUCACCCAUGUGGACAUGAUAUAUUUAAG	–	–	757 nM	66.2 nM
CAUGUGUAAGGAUAUGACAAUGGUAUCUUCGGAUACCAUUGUCAGAAGGUACAUGAGGAUCACCCAUGUGGAUC	441 nM	103 nM	–	–
CAUGUUUGGCUGGUCGAGAAACACAUGAGGAUCACCCAUGUCAGAAGGCGACGUCAGCAAACCGUCGAGGAUAUGACAUCAAAA	5.65 nM	30.2 nM	–	–
CAUUAAUUCAUUAUAUUAAUUUUACAGGAUAUGUAACAUGAGGAUCACCCAUGUAUUCAAGGUUAACAGAAGGGUAUAUCUAGU	18.2 nM	14 nM	–	–
CAUUAAUUGAUUAUUGAAUAUUUACAGGAUAUGUUACAUGAGGAUCACCCAUGUAAAUAUGGGUUACAGAAGGGUAUUUAUAGA	36.2 nM	32.5 nM	–	–
CAUUAAUUGAUUAUUGUAUUUAUACAGGAUAUGUAACAUGAGGAUCACCCAUGUAUACAUGGGAAACAGAAGGGUAUUUAAAGA	34.7 nM	25.3 nM	–	–
CAUUUACAGGGAGGAUAUACAUGAGGAUCACCCAUGUCAUCAUACGAUAUUUCUUUUGUAUGAGUGUAGAAGGCCCAACUACCA	10.2 nM	12 nM	–	–
CCACGGUAUGUAGGAUAUGCAUAGCAUUGCUAAAAAGAAGGACAUGAGGAUCACCCAUGUAUGUAUUCCAUACUAAUCCCGUGC	8.98 nM	8.06 nM	–	–
CCACUCGGUGAGAAGGCGCCGGCGUCCGCGAGGCGAGGAUAUCACAUGAGGAUCACCCAUGUGGGCAUGAAGAUUGCCACUAGG	61.3 nM	152 nM	–	–
CCACUGAUACCUUGGCCGCUACAUGAGGAUCACCCAUGUCGUGAGGAUAUCCCACCAUACUGUUAGGAGAAGGCGCGUAUGGGC	11 nM	17.2 nM	–	–
CCACUGUCAGGAUAUCGUGCAUAAGCGAUUACAUUUAUGUGCGAGAAGGGACAUGAGGAUCACCCAUGUAAUCG	528 nM	368 nM	–	–
